In experiment [1] the target is T1, G-protein coupled receptor 35 (Homo sapiens, UniProt Q9HC97). Put plainly: Agonist activity at GPR35 in human HT-29 cells by dynamic mass redistribution assay. In kind it is functional, cell-based.
Experiment [2] deals with T1, G-protein coupled receptor 35. Description: Agonist activity at GPR35 in human U20S cells expressing beta-lactamase and Gal4-VP16 transcription factor assessed as beta arrestin translocation after 5 hrs by Tango assay. It counts as functional, cell-based, U2OS. The method, boiled down:
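Tango GPR35-bla U2OS cells seeded at 10,000/well and cultured overnight in DMEM with 10% dialyzed FBS. Ligand stimulation 5 h at 37 °C/5% CO2, then LiveBLAzer FRET B/G substrate loading for 2 h. EC50 from monophasic sigmoidal fit. Two independent runs, each in duplicate (n = 4).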

Experiment [3] has the same target. Put plainly: Agonist activity at GPR35 in human HT-29 cells by dynamic mass redistribution assay relative to zaprinast. In kind it is functional, cell-based.
The target is the same in experiment [4]. Description: Agonist activity at GPR35 in human U2OS cells expressing beta-lactamase and Gal4-VP16 transcription factor assessed as beta arrestin translocation after 5 hrs by Tango assay relative to zaprinast. In kind it is functional, cell-based. The method, boiled down:
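Tango GPR35-bla U2OS cells seeded at 10,000/well and cultured overnight in DMEM with 10% dialyzed FBS. Ligand stimulation 5 h at 37 °C/5% CO2, then LiveBLAzer FRET B/G substrate loading for 2 h. […] EC50 from monophasic sigmoidal fit. Two independent runs, each in duplicate (n = 4).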

For experiment [5] the target is unchanged. Description: Agonist activity at GPR35 in human HT-29 cells at 250 nM by dynamic mass redistribution assay in presence of CID 2745687. In kind it is functional, cell-based. In a few lines:
(§1)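 Native HT-29 cells seeded at 32,000/well and cultured overnight to confluence in McCoy's 5a with 10% FBS at 37 °C/5% CO2, washed twice and held in 1x HBSS for 1 h. CID 2745687 was pre-incubated 10 min at varying doses, then agonist added at a fixed dose. DMR amplitude read 10 min poststimulation, background corrected. Two independent runs, each in duplicate (n = 4).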

Experiment [6] has the same target. Put plainly: Agonist activity at GPR35 in human U20S cells expressing beta-lactamase and Gal4-VP16 transcription factor assessed as beta arrestin translocation at 20 uM after 5 hrs by Tango assay in the presence of ML-145. In kind it is functional, cell-based. Conditions: U2OS. In a few lines: (§2)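 Tango antagonist format in GPR35-bla U2OS cells. Agonist at a fixed dose was combined with varying ML-145 doses, followed by 5 h stimulation at 37 °C and 2 h FRET B/G substrate loading. Coumarin/fluorescein ratio read out, with IC50 derived. Two independent runs, each in duplicate (n = 4).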

Experiment [7] shares this target. Put plainly: Agonist activity at GPR35 in human HT-29 cells at 125 nM by dynamic mass redistribution assay in presence of CID 2745687. In kind it is functional, cell-based. The method, boiled down:
as §1

For experiment [8] the target is unchanged. Description: Agonist activity at GPR35 in human U20S cells expressing beta-lactamase and Gal4-VP16 transcription factor assessed as beta arrestin translocation at 10 uM after 5 hrs by Tango assay in the presence of ML-145. It counts as functional, cell-based. The conditions noted are these: U2OS. In a few lines:
as §2

Experiment [9] has the same target. Put plainly: Agonist activity at GPR35 in human U20S cells expressing beta-lactamase and Gal4-VP16 transcription factor assessed as beta arrestin translocation at 64 uM after 5 hrs by Tango assay in the presence of ML-145. It counts as functional, cell-based. The conditions noted are these: U2OS. In a few lines: as §2
For experiment [10] the target is unchanged. Description: Agonist activity at GPR35 in human U20S cells expressing beta-lactamase and Gal4-VP16 transcription factor assessed as beta arrestin translocation at 100 uM after 5 hrs by Tango assay in the presence of ML-145. It counts as functional, cell-based. The conditions noted are these: U2OS. In a few lines:
as §2

For experiment [11] the target is unchanged. Description: Agonist activity at GPR35 in human HT-29 cells at 2 uM by dynamic mass redistribution assay in presence of CID 2745687. In kind it is functional, cell-based. The method, boiled down:
as §1

Experiment [12] has the same target. Description: Agonist activity at GPR35 in human HT-29 cells assessed as receptor internalization at 12.5 uM after 1 hr by confocal microscopy. In kind it is functional, cell-based. In a few lines: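 HT-29 cells treated 1 h with agonist in assay vehicle containing 0.1% DMSO (vehicle control), then permeabilized and immunostained with anti-GPR35 plus fluorescent secondary antibody. Internalization judged from confocal fluorescence images.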

Active and inactive are the calls of the source. The calls are words filed in the database; no cut-off is given here. Where only a bound is given, the exact number is not on record here.

T1 sequence (Q9HC97 whole entry, the tested form may be a part): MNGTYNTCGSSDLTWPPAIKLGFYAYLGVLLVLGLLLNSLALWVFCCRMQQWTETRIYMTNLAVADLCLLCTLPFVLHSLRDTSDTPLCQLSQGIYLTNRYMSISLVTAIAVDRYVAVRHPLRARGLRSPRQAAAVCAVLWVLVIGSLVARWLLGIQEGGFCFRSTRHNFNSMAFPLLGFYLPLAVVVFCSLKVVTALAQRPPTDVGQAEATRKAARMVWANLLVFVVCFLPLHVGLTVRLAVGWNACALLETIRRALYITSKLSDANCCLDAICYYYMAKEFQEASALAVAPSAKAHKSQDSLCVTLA

On to `Cc1c(C(=O)O)n(C)c2c(Br)csc12`, for which the EC50 (in general, the midpoint of the concentration-response curve) in experiment [1] (read-out: EC50) was 5.3 µM; in experiment [2] (read-out: EC50) it was 87.5 µM. Also, the Efficacy in [3] was determined as 290 pm; in experiment [4] it was 77%.
Take `Cc1c(C(=O)O)sc2c(Br)csc12`: in experiment [1], the Activity entry is “Dose-dependent effect”. Further, the EC50 in [1] (read-out: EC50) was 0.061 µM; in experiment [2] (read-out: EC50) it was 8.3 µM. Further, the outcome in experiment [5] and in experiment [6] was inactive. In addition, the Efficacy in [3] was determined as 290 pm; in experiment [4], 113%.
Regarding `Cc1sc2c(C)c(C(=O)O)sc2c1Br`, the EC50 came to 1.29 µM in experiment [1] (read-out: EC50) and 22.2 µM in experiment [2] (read-out: EC50). The Efficacy in experiment [3] worked out at 268 pm; in experiment [4], 52%.
For `O=C(O)c1sc2c(Br)c(Br)sc2c1O`, the Activity result in experiment [1] was “Dose-dependent effect”. In addition, the EC50 turned out to be 0.016 µM in [1] (read-out: EC50) and 2.46 µM in [2] (read-out: EC50). For the same molecule, the outcome in experiment [7] and in [8] was inactive. The Efficacy in experiment [3] was found to be 228 pm; in experiment [4], 96%.
With `Cc1c(C(=O)O)[nH]c2c(-c3cccnc3)csc12`, the EC50 in experiment [1] (read-out: EC50) was determined as 0.63 µM; in experiment [2] (read-out: EC50), 26.9 µM. The result in [9] was inactive. Moreover, the Efficacy in experiment [3] stood at 210 pm; in experiment [4], 120%.
Consider `Cc1c(C(=O)O)sc2c(C3CC3)csc12`, for which the EC50 in experiment [1] (read-out: EC50) is 0.95 µM; in experiment [2] (read-out: EC50) it was 52.4 µM. Also, the Efficacy was determined as 262 pm in [3] and 101% in experiment [4].
The matching figures for `Cc1c(C(=O)O)sc2c(-c3cn[nH]c3)csc12`: 0.37 µM, 52.5 µM, 180 pm and 102%.
In the case of `O=C(O)c1sc2c(Br)csc2c1C1CC1`, the EC50 in experiment [1] (read-out: EC50) stood at 2.63 µM; in experiment [2] (read-out: EC50), 504 µM. Also, the Efficacy came to 246 pm in experiment [3] and 46% in experiment [4].
Consider `Cc1c(C(=O)O)sc2c(-c3ccsc3)csc12`, for which the EC50 is 0.26 µM in [1] (read-out: EC50) and 17.6 µM in experiment [2] (read-out: EC50). Besides, in experiment [10], the outcome was inactive. The Efficacy in experiment [3] stood at 232 pm; in [4] it was 107%.
In the case of `Cc1c(C(=O)O)[nH]c2c(C3CC3)csc12`, the EC50 came out at 8.37 µM in [1] (read-out: EC50) and 119 µM in [2] (read-out: EC50). The Efficacy in experiment [3] stood at 228 pm; in experiment [4], 35%.
For `O=C(O)c1cc(=O)c2ccccc2[nH]1` [TRANSTORINE], the EC50 in experiment [1] (ht-29, read-out: EC50) is 152 µM; in [2] (read-out: EC50), greater than 500 µM. The Efficacy in experiment [3] is 202 pm; in experiment [4], greater than 60%.
As for `C#Cc1csc2c(C)c(C(=O)O)sc12`, the values for the EC50 in experiment [1] (read-out: EC50) and in experiment [2] (read-out: EC50) were 1.48 µM and 54.8 µM, respectively. Also, the Efficacy in experiment [3] came to 257 pm; in experiment [4], 102%.
The like results for `O=C(O)c1sc2c(Br)c(Br)sc2c1C(F)(F)F` were, in that order, 0.51 µM, 31.1 µM, 230 pm and 52%.
With `CCOC(=O)c1sc2c(Br)c(Br)sc2c1C(F)(F)F`, the EC50 result in experiment [1] (ht-29) and in experiment [2] (u2os) was “Not Active” throughout.
As to `O=C(O)c1sc2c(Br)csc2c1Cl`, the EC50 stood at 1.03 µM in experiment [1] (read-out: EC50) and 39.2 µM in experiment [2] (read-out: EC50). Further, the Efficacy came to 262 pm in [3] and 68% in experiment [4].
For `Cc1c(C(=O)O)sc2c(Br)c(Br)sc12`, in [1], the Activity entry was “Dose-dependent effect”. Also, the EC50 stood at 0.7 µM in experiment [1] (read-out: EC50) and 36.5 µM in [2] (read-out: EC50). In [11], the outcome was inactive. The Efficacy was 232 pm in [3] and 52% in [4].
With `Cc1c(C(=O)O)[nH]c2c(Br)csc12`, the figures for the EC50 in [1] (read-out: EC50) and in experiment [2] (read-out: EC50) were 11.8 µM and 113 µM, respectively. The Efficacy is 222 pm in experiment [3] and 24% in [4].
In the case of `Cc1c(C(=O)O)sc2c(-c3cccnc3)csc12`, the figures for the EC50 in experiment [1] (read-out: EC50) and in [2] (read-out: EC50) were 0.24 µM and 11.8 µM, respectively. Moreover, the Efficacy in [3] stood at 223 pm; in experiment [4], 118%. Besides, the outcome in experiment [12] was Active.
Turning to `O=C(O)c1sc2ccsc2c1O`, the EC50 in experiment [1] (read-out: EC50) is 9.78 µM; in experiment [2] (read-out: EC50), 340 µM. The Efficacy in experiment [3] stood at 159 pm; in experiment [4], 64%.

These data come from ChEMBL document CHEMBL2034955, “Thieno[3,2-b]thiophene-2-carboxylic acid derivatives as GPR35 agonists” (Bioorg Med Chem Lett, 2012).
